MC4R barr agon: human MC4R agonism via beta-arrestin; P32245; U2OS MC4R beta-arrestin complementation, luminescence; percent of melanotan II response, DMSO zero; activation, % at 8.9 µM; 360,000 compounds, 0.98% hits;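 active means activation above a per-plate cutoff, the mean activation of sample wells on that plate plus 3 SD, cut at about 8% in these data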
Target sequence (P32245 whole entry, looked up): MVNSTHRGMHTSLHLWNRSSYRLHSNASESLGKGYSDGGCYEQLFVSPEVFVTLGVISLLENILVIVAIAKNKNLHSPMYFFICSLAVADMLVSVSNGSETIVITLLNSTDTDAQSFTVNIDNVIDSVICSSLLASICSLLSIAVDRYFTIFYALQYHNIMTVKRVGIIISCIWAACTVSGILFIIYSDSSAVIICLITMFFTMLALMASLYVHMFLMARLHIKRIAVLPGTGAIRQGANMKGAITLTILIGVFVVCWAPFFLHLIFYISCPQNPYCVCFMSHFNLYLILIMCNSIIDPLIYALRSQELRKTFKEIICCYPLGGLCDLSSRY
F508del corr: CFTR F508del correction in bronchial cells | CFBE cells, YFP halide quenching; stimulated with forskolin plus potentiator P3; % fluorescence drop versus neutral controls | activity (quench increase), % at 7.58 µM | 350,000 compounds, 0.36% hits | AID 720511;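 active means mean added fluorescence quench of at least 8% versus neutral control, with both replicates also reaching 8%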;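 further: cells transiently co-express mutant CFTR-F508del with the halide-sensitive YFP; corrector assay measuring rescue of mutant channel to the surface after 24 h compound exposure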
SMARCA2 act: SMARCA2 function activation, primary screen. MG213 cells, MMTV-luciferase reporter, dexamethasone, overnight. AID 652017. 370,000 compounds, 1% hits. activation, % at 9.1 µM; in the data active means activation above about 7.8%;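 further: 0% = vehicle wells and 100% = reference activator wells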
MC4R antag cAMP: human MC4R antagonism in cAMP assay | P32245 | MC4R-expressing cells, MTII-stimulated cAMP, LANCE TR-FRET | inhibition, % at 6.5 µM | 360,000 compounds, 0.48% hits;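 active means inhibition above its plate's cutoff, the mean of tested wells on that plate plus 3 SD, cut at about 29% in these data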;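 further: 0% = Melanotan II alone and 100% = Melanotan II plus saturating MCL0020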
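System – human MC4R-expressing U2OS cells · Also added – Melanotan II · Dosing – one concentration, 6.5 µM nominal · Timing – 30-min compound, 1-h challenge, 1-h detection, room temperature · Measured by – Eu-cAMP/anti-cAMP TR-FRET, emission 671 nm · Replicates – singlicate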
MC4R barr ag: human MC4R beta-arrestin agonism confirmation | shares compounds with MC4R barr agon | U2OS MC4R beta-arrestin recruitment, luminescence; scaled DMSO 0%, Melanotan II 100% | activation, % at 8.9 µM | 2,400 compounds, 31% hits | AID 602192;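 active means mean activation across replicates above the hit cutoff set in the earlier primary screen, cut at about 8% in these data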
MOR-DOR barr ag: activates mu-delta opioid heterodimer, MC4R agonist counter-screen. U2OS PathHunter beta-arrestin, beta-gal luminescence; percent of deltorphin B response, DMSO zero. 2,400 compounds, 5.8% hits. activation, % at 9.2 µM. AID 602194. shares compounds with MC4R barr agon;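 active means mean activation across replicates exceeds the hit threshold derived in the earlier primary screen, cut at about 18% in these data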;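 further: 100% = deltorphin B at 0.9 µM final and 0% = DMSO alone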
An asterisk follows results filed as active; · = no result given. Shown are actives, neighbours in structure and some others; about 2.1% of the full set was active somewhere.

SMILES | MC4R barr agon | F508del corr | SMARCA2 act | MC4R antag cAMP | MC4R barr ag | MOR-DOR barr ag
O=C(Nc1ccc(Br)cn1)c1cccc(C(=O)Nc2ccc(Br)cn2)c1 | 3 | -1 | -1 | 6 | · | ·
C[C@@H]1CCCCO[C@@H](CN(C)CC2CC2)[C@H](C)CN([C@H](C)CO)C(=O)c2cc(NC(=O)CCC(F)(F)F)ccc2O1 | · | 1 | · | · | · | ·
O=C(COc1ccccc1)NC(=S)Nc1ccc2c3c(cccc13)CC2 | 14* | · | 1 | 13 | 1 | 3
CCN(c1ccc(Cl)cc1)S(=O)(=O)c1nnc(NC(=O)C(C)C)s1 | 10* | -2 | 1 | -4 | 1 | 6
CO[C@H]1CN(C)C(=O)c2cc(NS(=O)(=O)c3ccccc3)ccc2OC[C@H](C)N(Cc2cccnc2)C[C@@H]1C | · | 0 | · | · | · | ·
CCOC(=O)c1ccc(-c2ccc(/C=C(\C#N)C(=O)NCc3cccs3)o2)cc1 | 39* | · | 0 | -19 | 27* | 6
CC(=O)Nc1cc(-c2cccc(NS(C)(=O)=O)c2)cn2c(-c3ccccc3)cnc12 | 12* | 4 | -1 | 5 | 20* | 4
Cc1ccc(NCC(=O)N/N=C/c2cccc(Oc3ccccc3)c2)cc1 | 24* | · | -4 | -1 | 4 | 3
CCCc1cc(-c2n[nH]c(C)c2-c2ccc(C(=O)OCC)o2)c(O)cc1O | 13* | · | -2 | 6 | 5 | 3
CCCCCCCC[n+]1cccc2c3ccccc3ccc21 | 7 | 1 | -11 | -13 | · | ·
Cc1ccc(S(=O)(=O)N[C@H]2CC[C@H](CC(=O)NCCN3CCCCC3)O[C@H]2CO)cc1 | · | -1 | · | · | · | ·
C/C(=N/OCO/N=C(\C)c1ccccc1F)c1ccccc1F | 9.6* | 2 | -3 | 2 | -1 | 4
O=C(CCCc1ccccn1)c1cccc2ccccc12 | -1 | 0 | 0 | -3 | · | ·
CC(C)NC(=O)N(C)C[C@@H]1Oc2ncc(-c3cncnc3)cc2C(=O)N([C@@H](C)CO)C[C@H]1C | · | 1 | · | · | · | ·
CCc1nc(Nc2cc(OC)ccc2OC)c2oc3ccccc3c2n1 | 10* | 1 | -4 | 3 | 1 | 3
O=C(CSc1nc2ccc(NC(=O)CSc3nnnn3Cc3ccccc3)cc2s1)Nc1ccccc1 | 12* | · | -2 | 4 | 6 | 5
O=C(Cc1cccs1)Nc1nnc(SCc2cccc3ccccc23)s1 | 12* | · | 0 | 3 | 3 | 3
CC(=O)c1ccc(N/C=C\C(=O)c2ccc(C)cc2)cc1 | -1 | 3 | 5 | 10 | · | ·
C=CCNc1nc(C(F)(F)F)nc2c1nnn2Cc1ccccc1Cl | 12* | 0 | -1 | -8 | 3 | 6
O=C(Nc1cc(Cl)ccc1O)C1CC(c2c(F)cccc2Cl)=NO1 (configuration not stated) | 0 | -8 | -2 | 14 | · | ·
CC(C)(C)c1ccc(S(=O)(=O)NCCOCC(F)(F)C(F)F)cc1 | 13* | -2 | -2 | -4 | 1 | 13
Cc1ccc(S(=O)(=O)N2CCCN(S(=O)(=O)c3ccc(C(F)(F)F)cc3)CC2)cc1 | 28* | · | 1 | -12 | 14* | 30*
C[C@@H]1CCCCO[C@H](CN(C)S(=O)(=O)c2cn(C)cn2)[C@@H](C)CN([C@H](C)CO)C(=O)c2cc(NS(=O)(=O)c3cn(C)cn3)ccc2O1 | · | -2 | · | · | · | ·
C[C@@H]1CN([C@H](C)CO)C(=O)c2cc(NC(=O)CCC(F)(F)F)ccc2O[C@@H]1CN(C)S(=O)(=O)c1cccs1 | · | 1 | · | · | · | ·
O=C(Nc1cnn(C23CC4CC(CC(C4)C2)C3)c1)c1cc(-c2ccccc2)on1 | 12* | · | 1 | 0 | 0 | 2
SMILES | MC4R barr agon | F508del corr | SMARCA2 act | MC4R antag cAMP | MC4R barr ag | MOR-DOR barr ag
COc1ccc2c(=O)cc(C(F)(F)C(F)(F)F)oc2c1 | -1 | · | 0 | -1 | · | ·
NNC(=O)c1ccc(OCC2CC(c3ccc(Cl)cc3)=NO2)cc1 (configuration not stated) | 12* | 0 | 0 | 10 | 0 | 5
COc1ccc(CCNc2nc(C)nc3c2oc2ccccc23)cc1OC | -1 | · | -3 | -1 | · | ·
C[C@@H]1CN([C@H](C)CO)C(=O)c2cc(NC(=O)Cc3ccccc3)ccc2O[C@H]1CN(C)C(=O)Nc1ccc2c(c1)OCO2 | · | 0 | · | · | · | ·
OC(c1ccc(-c2ccccc2)cc1)c1ncc(-c2ccc(F)cc2)[nH]1 (configuration not stated) | 10* | 1 | -2 | 8 | 7 | 15
COC(=O)c1c2oc(c1C(=O)OC)C(=O)N(C)Cc1cn(nn1)C[C@@H](Cc1ccccc1)NC(=O)N[C@H](CO)CC2 | · | 1 | · | · | · | ·
Cc1cc(Br)cc(Cl)c1OCC(=O)NC(=O)NCc1ccccc1 | 12* | -1 | -2 | 2 | 2 | 6
O=C1Nc2ccccc2O/C1=C\c1ccccc1 | 13* | 1 | 4 | 11 | 1 | 5
COc1ccc(C(=O)Nc2cccc([N+](=O)[O-])c2)cc1Br | 22* | · | -3 | -10 | 8.9* | 13
CC(=O)Nc1cc(-c2ccc(N)cc2)cn2c(-c3cccc(C(F)(F)F)c3)cnc12 | 11* | -4 | 0 | 17 | 12* | 3
COc1cc(NC(=O)Nc2nc(C(N)Cc3ccc(C(F)(F)F)cc3)cs2)cc(OC)c1OC (configuration not stated) | 20* | 6 | -4 | 10 | 21* | 11
CCCNC(=O)N1CC(=O)N2[C@H](CO)[C@@H](c3ccc(C#Cc4cccc(F)c4)cc3)[C@@H]2C1 | · | -3 | · | · | · | ·
COc1cc(/C=C(\C#N)C(=O)Nc2ccccc2F)ccc1OCCN1CCOCC1 | 1 | -1 | 1 | 3 | · | ·
O=[N+]([O-])c1ccc(/C=C/c2ccc3cccc([N+](=O)[O-])c3n2)cc1 | 10* | · | 0 | 4 | 4 | 7
Cc1ccc(-c2nn3c(C)nnc3s2)cc1NC(=O)c1ccc(-c2cccc(Cl)c2)o1 | 13* | · | 3 | 2 | 0 | 3
O=C(O)/C=C/C(=O)Nc1ccc(C2(c3ccc(NC(=O)/C=C/C(=O)O)cc3)c3ccccc3-c3ccccc32)cc1 | 53* | 2 | 2 | -1 | 1 | 1
C[C@@H]1CN([C@H](C)CO)C(=O)c2cc(NC(=O)CCC(F)(F)F)ccc2O[C@@H]1CN(C)C(=O)Nc1ccc(F)cc1 | · | -2 | · | · | · | ·
C[C@@H]1CN([C@H](C)CO)C(=O)c2cccc(NC(=O)Nc3ccc4c(c3)OCO4)c2O[C@H]1CN(C)Cc1ccccc1 | · | -2 | · | · | · | ·
COc1ccc(OC)c(-c2cc(C(=O)Nc3cc(C)on3)no2)c1 | 17* | · | 3 | -14 | 10* | 10
COc1cc(OC)cc(C(=O)OCC(=O)NC(c2ccccc2)c2ccccc2)c1 | 13* | 8.2* | -1 | 11 | 2 | 7
O=C(CSCC(=O)OCC(=O)c1ccc(Br)cc1)Nc1ccc(Br)cc1 | 2 | · | 2 | 1 | · | ·
CCOc1cccc(C(=O)Nc2ccc(NC(=O)c3cc4ccccc4o3)c(OC)c2)c1 | 12* | -4 | -3 | 2 | 34* | 30*
Cc1ccc(NC(=O)c2cc(S(=O)(=O)Nc3ccc(C)cc3)cs2)cc1 | 9.6* | · | -2 | -3 | 13* | 17
COc1cccc(-n2nnnc2SCC(=O)NCc2ccc3c(c2)OCO3)c1 | 0 | 0 | -4 | 6 | · | ·
